pCIP destab – compounds decreasing mouse p/CIP protein stability; 290,000 tested, 0.01% active; decrease of EGFP signal, % at 10 µM; F442A p/CIP-EGFP cells, EGFP fluorescence, 16 h; Q05BA5;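 active = EGFP signal decrease of at least 30% at 10 µM or well 3 SD below plate mean, unless failing retest; inactive = the rest, including hits failing retest or dose response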
T cruzi inh – blocks replication of Trypanosoma cruzi | T. cruzi beta-gal in NIH3T3, luminescence, 90 h | AID 1885 | 300,000 tested, 1.4% active | inhibition, % (no concentration beside the values);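 active = mean inhibition across valid replicates above about 55%, limit read from the data; inconclusive = mean below that limit but half or more replicates reach it; inactive = mean below it, under half of replicates reach it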;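 note: signal also drops with host cell toxicity which is not excluded here; 0% = plate median of DMSO wells and 100% = zero luminescence signal; higher percent means less beta-gal luminescence so fewer parasites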
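Assay system: NIH/3T3 fibroblasts plus reporter T. cruzi. Amount: NIH/3T3 cells, 5,000 per well. Buffer or medium: DMEM, 2% fetal bovine serum. Doses: compound pinned at 50 nL/well, DMSO. Schedule: ≥90 h infection period, 3 h prior cell attachment. Signal: luminescent β-galactosidase signal after 60 min lysis. Read-out: parasite load inhibition, %.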
PP5 inh – inhibitors of human protein phosphatase 5 (PP5); AID 1987; P53041; 320,000 tested, 0.18% active; purified PP5c, OMFP substrate fluorescence; inhibition, % at 6.7 µM;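 active = inhibition above the campaign's mean inhibition across all tested compounds plus 3 SD, cut at about 9.5% in these data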;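 note: 0% = DMSO only and 100% = 100 µM cantharidin control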
Fh CTSL1 inh – cathepsin L1 inhibition, PFM18AAP counter-screen. recombinant F. hepatica cathepsin L1, Z-Leu-Arg-MCA fluorescence. AID 1906. 300,000 tested, 0.49% active. inhibition, % at 5.96 µM;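 active = inhibition above the mean of all tested compounds plus 3 SD, set per screening campaign, cut at about 17% in these data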;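 note: 0% = plate median of test compound wells and 100% = 1 µM Z-Phe-Ala-diazomethylketone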
JMJD2C inh – blocks human GASC-1 demethylase activity. Q9H3R0. inhibition, % at 2.35 µM. GST-JMJD2C(1-420) H3K9me3 demethylation, DELFIA europium. 330,000 tested, 0.069% active;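 active = more than half of a compound's replicate wells show inhibition beyond 50%, single wells judged on their own value; inconclusive = some, but no more than half, of replicates pass 50% inhibition; inactive = no replicate passes 50% inhibition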;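 note: signal counts dimethyl H3K9 product captured on neutravidin plate; 0% = median of DMSO wells and 100% = 0.3 times that DMSO median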
Target sequence (Q9H3R0 1-420 limits assumed): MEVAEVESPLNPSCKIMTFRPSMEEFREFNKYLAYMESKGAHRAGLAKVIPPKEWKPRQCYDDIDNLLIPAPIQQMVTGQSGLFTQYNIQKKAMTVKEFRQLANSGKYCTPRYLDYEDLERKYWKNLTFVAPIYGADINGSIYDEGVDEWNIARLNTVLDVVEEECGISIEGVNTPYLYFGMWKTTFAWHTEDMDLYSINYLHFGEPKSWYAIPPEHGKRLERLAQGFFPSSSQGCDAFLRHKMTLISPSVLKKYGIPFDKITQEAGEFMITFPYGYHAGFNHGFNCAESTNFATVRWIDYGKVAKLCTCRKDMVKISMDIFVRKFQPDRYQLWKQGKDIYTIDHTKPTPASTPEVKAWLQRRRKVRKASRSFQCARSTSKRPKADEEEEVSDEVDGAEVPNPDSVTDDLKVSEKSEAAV
Cardio protect – modulators protecting cardiomyocytes from myocardial damage; protection from H2O2 cell death, % at 20 µM; 360,000 tested, 0.63% active; H9c2 cardiomyocytes, H2O2 injury protection, ATPLite, 2 h; AID 588492;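 active = compounds giving at least 50% protection of heart cells from peroxide-induced death in the single-dose screen, raw or plate-pattern-corrected value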;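 note: 0% = DMSO wells with peroxide and 100% = DMSO wells without peroxide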
* = called active by the depositor; u = inconclusive; x = no result given. Sampled rows, rich in hits. Any-hit rate of the full collection: about 2.4%.

SMILES	pCIP destab	T cruzi inh	PP5 inh	Fh CTSL1 inh	JMJD2C inh	Cardio protect
Cc1ccccc1NC(=S)N1CCCC(c2nc3ccccc3[nH]2)C1 (stereo not drawn)	-4	72*	-1	-3	-5	2
CCCCc1ccc(NC(=O)Cn2c(=O)c(N3CCCCC3)c(N)n(C)c2=O)cc1	x	x	x	x	1	-4
COc1ccc2c(c1)CC(C1(O)C(=O)N(C)c3ccccc31)C2=O (stereo not drawn)	-16	1	-2	-2	51*	17
CN1OC[C@@H]2CN(Cc3cc(Cl)cc(Cl)c3)[C@H](c3cccc(Br)c3)C[C@@H]21	x	x	x	x	x	-13
COc1cc(CN2CCCC(CCC(=O)NCc3ccc(C)o3)C2)cc2c1OCO2 (stereo not drawn)	-2	69*	2	-3	4	4
O=C(NCc1ccco1)/C(=C/c1ccccc1)NC(=O)c1ccco1	-10	12	1	5	0	-1
CC1=C/C(=N\NC(=S)NCc2ccccc2)CC1	-7	69*	0	5	-4	-14
CN1CCN(NC(=O)Nc2ccc(F)cc2)CC1	3	17	x	x	-3	3
Cc1ccc2c3c1C1(C(=O)N3C(C)(C)CC2C)C(C#N)=C(N)Oc2cc(O)ccc21 (stereo not drawn)	-7	-5	4	-4	3	-1
O=C(NN=C1C2CC3CC(C2)CC1C3)c1ccncc1	-8	1	1	0	6	2
CC(=O)c1ccc(OCc2cc(C(=O)N(C)CCOc3ccc(C)cc3)no2)cc1	-8	15	1	4	11	-21
COc1cccc(CC2(CO)CCCN(Cc3cc4ccccc4[nH]3)C2)c1 (stereo not drawn)	-6	67*	4	-4	-3	1
C=CCN(c1ccccc1)S(=O)(=O)c1cccc(C(=O)NC2CCN(Cc3ccccc3)CC2)c1	x	61*	-3	1	-2	-5
O=C(CCNC(=O)c1ccc(Br)cc1)NCc1ccccn1	x	-3	-2	1	6	-3
COc1ccc(-c2nc3c(c(SCC(=O)N4CCOCC4)n2)Cc2c(CO)cnc(C)c2O3)cc1	-10	1	1	7	-4	77*
COc1cc(/C=C/c2nc3ccccc3c(=O)[nH]2)ccc1O	x	x	x	x	x	28
O=C(O)[C@H](Cc1ccccc1)NC(=O)N1CCN(c2ccccc2)CC1	-4	-10	1	17*	2	-4
NC(=O)c1nsc(C(=O)N(c2ccccc2F)C(C(=O)NCc2ccccc2)c2ccc(O)cc2)c1N (stereo not drawn)	-8	2	2	1	9	51*
CC(C)CCNC(=O)C(c1cccnc1)N(CCc1ccccc1)C(=O)Cn1nnc2ccccc21 (stereo not drawn)	-2	23	0	-4	-7	12
O=C(COc1ccccc1)NCC(=O)N1CCCCCC1	x	x	2	x	x	0
CCCn1c(=N)c(C(=O)NCc2ccc3c(c2)OCO3)cc2c(=O)n3cccc(C)c3nc21	5	64*	7	1	-6	8
COc1ccc(CNC(=O)CCc2c(C)nc3cc(-c4ccccc4OC)nn3c2C)cc1	8	41	3	-3	0	0
COc1cc(C(=O)NC2=NCCS2)ccc1OCc1c(C)noc1C	5	1	1	37*	12	5
CCC1Oc2ccc(C)cc2N(CC(=O)N(Cc2ccc(C)o2)C2CCCC2)C1=O (stereo not drawn)	4	6	5	28*	12	-24
Cc1ccc(-c2csc3ncnc(NCCC(=O)O)c23)cc1C	-14	-1	1	0	3	6
SMILES	pCIP destab	T cruzi inh	PP5 inh	Fh CTSL1 inh	JMJD2C inh	Cardio protect
O=C(Nc1nc2cc3c(cc2s1)OCO3)C1CC1	-14	56*	-2	0	-3	-8
Oc1c(C(Nc2cccc(C(F)(F)F)c2)c2cccnc2)ccc2cccnc12 (stereo not drawn)	0	u	2	1	3	59*
Cc1cc(C)nc(N/N=C2/CCCC/C2=C\c2ccccc2)n1	1	70*	1	4	8	-12
COc1ccc(C(=O)Nc2ccccc2C(=O)NC2CC2)c(OC)c1OC	x	x	x	x	x	1
COc1ccc(Cc2nnc3sc(SCC(=O)Nc4ccccc4)nn3c2=O)cc1OC	x	-5	0	-1	5	19
CN1CCc2cc(Cl)c(O)cc2[C@@H](c2ccccc2)C1	-4	7	1	-5	-13	24
O=[N+]([O-])c1ccc(/C=[N+](\[O-])CCO)o1	-1	59*	1	2	6	6
O=C(Nc1ccccc1)c1ccc(N2CCN(c3ccccc3)CC2)c(S(=O)(=O)N2CCOCC2)c1	-4	56*	4	-1	7	0
CCn1cc(CN2CCCC(C(=O)c3ccc(-c4ccccc4)c(F)c3)C2)cn1 (stereo not drawn)	0	55*	0	-11	0	-10
CCN(C[C@H]1N[C@@](CC)(C(=O)OC)[C@H]2C(=O)N(Cc3ccccc3)C(=O)[C@@H]12)S(=O)(=O)c1ccc(F)cc1	x	x	x	x	-7	59*
Cc1ccc(-c2nc(NC(=O)c3ccc(S(=O)(=O)N(CCC#N)CCC#N)cc3)sc2-c2ccccc2)cc1	-3	56*	2	4	-1	0
Cc1ccc(S(=O)(=O)N2CCN(C(=O)CN3C(=O)c4ccc([N+](=O)[O-])cc4C3=O)CC2)cc1C	x	x	0	x	-5	14
O=c1[nH]sc2ccccc12	2	63*	x	x	106	-39
CCN(C[C@H]1N[C@@](C)(C(=O)OC)[C@H]2C(=O)N(C)C(=O)[C@@H]12)C(=O)Nc1ccc(C)cc1	x	x	x	x	52*	2
Cc1nnsc1C(=O)N/N=C/c1ccc2ccccc2c1O	2	55*	1	0	24	14
O=C(Nc1ccncc1)C1CCN(S(=O)(=O)c2c(Cl)cccc2Cl)CC1	x	-4	1	-2	-5	-17
